Calls of active or inactive are those of the source. The calls are words filed in the database; no cut-off is given here.
Legend:
Mus musculus [1] = test: Toxicity in mouse S180 cells xenografted in ICR mouse assessed as increase in body weight at 89 umol/kg, ip administered 24 hrs after tumor implantation once daily for 7 consecutive days measured after 24 hrs last post dose; type: organism-based, CCRF S-180; conditions: in vivo
Summary of the method: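 S180-bearing male ICR mice, n = 12 per group, given 89 µmol/kg i.p. daily in 0.2 ml 0.9% saline for 7 days, starting 24 h after s.c. implantation. Animals weighed daily. Result expressed as body-weight increase from the start of treatment, in g, mean ± SD.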

CCRF S-180 [2] = test: Antitumor activity against mouse S180 cells xenografted in ICR mouse assessed as decrease in tumor weight at 89 umol/kg, ip administered 24 hrs after tumor implantation once daily for 7 consecutive days measured after 24 hrs last post dose; type: functional
Summary of the method: (§1)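 Male ICR mice, 10–12 weeks old. Solid tumors from 1 × 10^7 viable S180 ascites cells in 0.2 ml 0.9% saline, injected s.c. at the right armpit. Random allocation at 24 h, 12 per group. Dosed i.p. daily in 0.2 ml 0.9% saline for 7 days. Saline-only negative control; cytarabine 89 µmol/kg positive control. Tumors excised and weighed 24 h after the last dose. ANOVA used for statistics.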

CCRF S-180 [3] = test: Antitumor activity against mouse S180 cells xenografted in ICR mouse assessed as inhibition of tumor growth at 0.89 umol/kg, ip administered 24 hrs after tumor implantation once daily for 7 consecutive days measured after 24 hrs last post dose; type: functional; conditions: CCRF S-180, ip
Summary of the method: (§2)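 S180 solid tumors in male ICR mice (10–12 weeks), 1 × 10^7 cells s.c. at the right armpit. Mice randomized at 24 h, n = 12 per group, and dosed i.p. daily in 0.2 ml 0.9% saline for 7 days. Tumors weighed 24 h after the final dose. Inhibition (%) = [(A − B)/A] × 100, where A is the mean tumor weight of saline controls and B is the mean of the treated group.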

CCRF S-180 [4] = test: Antitumor activity against mouse S180 cells xenografted in ICR mouse assessed as inhibition of tumor growth at 0.0089 umol/kg, ip administered 24 hrs after tumor implantation once daily for 7 consecutive days measured after 24 hrs last post dose; type: functional; conditions: CCRF S-180, ip; summary of the method: as §2
CCRF S-180 [5] = test: Antitumor activity against mouse S180 cells xenografted in ICR mouse assessed as inhibition of tumor growth at 89 umol/kg, ip administered 24 hrs after tumor implantation once daily for 7 consecutive days measured after 24 hrs last post dose; type: functional; conditions: CCRF S-180, ip; summary of the method: as §2
Mus musculus [6] = test: Toxicity in ICR mouse assessed as death at > 500 mg/kg, ip after 7 days; type: organism-based; set-up: dose 500 mg/kg, route intraperitoneal; conditions: in vivo, 168 h
Summary of the method: (§3)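 Mice fasted overnight with free access to water, then given a single i.p. injection of 150, 300 or 500 mg/kg in 0.2 ml of 0.9% saline. Groups of 12 (six male, six female). Animals were watched continuously for up to 7 days for abnormal behaviour (tremor, twitch, jumping, tetanus, supination) or death. They were sacrificed on day 7, and heart, liver and kidneys were checked macroscopically. LD50 was estimated graphically.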

CCRF S-180 [7] = test: Antitumor activity against mouse S180 cells xenografted in ICR mouse assessed as decrease in tumor weight at 0.89 umol/kg, ip administered 24 hrs after tumor implantation once daily for 7 consecutive days measured after 24 hrs last post dose; type: functional; summary of the method: as §1
Mus musculus [8] = test: Toxicity in ICR mouse assessed as supination at > 500 mg/kg, ip after 7 days; type: organism-based; set-up: dose 500 mg/kg, route intraperitoneal; conditions: in vivo, 168 h; summary of the method: as §3
[9] = Cytotoxicity against human MES-SA cells after 48 hrs by MTT assay; type: functional, cell-based
Summary of the method: (§4)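 Cells grown in DMEM or RPMI-1640 with 10% FBS plus penicillin/streptomycin. Seeded at 5 × 10^4 cells/ml and given 4 h at 37 °C in 5% CO2 before the medium was replaced with compound (0.1–400 µM, DMSO vehicle; vehicle control 1% DMSO). After 48 h, MTT added (final 0.5 mg/ml) for 4 h. Formazan dissolved in DMSO and read at 570 nm. IC50 is the concentration giving 50% growth inhibition.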

Mus musculus [10] = test: Toxicity in mouse S180 cells xenografted in ICR mouse assessed as spleen index at 89 umol/kg, ip administered 24 hrs after tumor implantation once daily for 7 consecutive days measured after 24 hrs last post dose; type: organism-based, CCRF S-180; conditions: in vivo
Summary of the method: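 S180-bearing male ICR mice (n = 12) received 89 µmol/kg i.p. daily in 0.2 ml saline for 7 days. Killed under ether 24 h after the last dose; spleens excised and weighed. Spleen index given as mean ± SD, […] body weight.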

HepG2 = test: Cytotoxicity against human HepG2 cells after 48 hrs by MTT assay; type: functional, cell-based; conditions: HepG2, 48 h; summary of the method: as §4
CCRF S-180 [11] = test: Antitumor activity against mouse S180 cells xenografted in ICR mouse assessed as decrease in tumor weight at 0.0089 umol/kg, ip administered 24 hrs after tumor implantation once daily for 7 consecutive days measured after 24 hrs last post dose; type: functional; summary of the method: as §1
Mus musculus [12] = test: Toxicity in ICR mouse assessed as jumping at > 500 mg/kg, ip after 7 days; type: organism-based; set-up: dose 500 mg/kg, route intraperitoneal; conditions: in vivo, 168 h; summary of the method: as §3
HeLa = test: Cytotoxicity against human HeLa cells after 48 hrs by MTT assay; type: functional, cell-based; summary of the method: as §4
HL-60 = test: Cytotoxicity against human HL60 cells after 48 hrs by MTT assay; type: functional, cell-based; conditions: HL-60, 48 h; summary of the method: as §4
[13] = Cytotoxicity against human H1299 cells after 48 hrs by MTT assay; type: functional, cell-based; conditions: NCI-H1299, 48 h; summary of the method: as §4
Mus musculus [14] = test: Toxicity in ICR mouse assessed as twitch at > 500 mg/kg, ip after 7 days; type: organism-based; set-up: dose 500 mg/kg, route intraperitoneal; conditions: in vivo, 168 h; summary of the method: as §3
Mus musculus [15] = test: Toxicity in ICR mouse assessed as kidneys necropsy at > 500 mg/kg, ip after 7 days; type: organism-based, Kidney; set-up: dose 500 mg/kg, route intraperitoneal; conditions: in vivo, 168 h; summary of the method: as §3
CCRF S-180 [16] = test: Antitumor activity against mouse S180 cells xenografted in ICR mouse assessed as inhibition of tumor growth at > 89 umol/kg, ip administered 24 hrs after tumor implantation once daily for 7 consecutive days measured after 24 hrs last post dose; type: functional, organism-based
Mus musculus [17] = test: Toxicity in ICR mouse assessed as liver necropsy at > 500 mg/kg, ip after 7 days; type: organism-based; set-up: dose 500 mg/kg, route intraperitoneal; conditions: in vivo, 168 h; summary of the method: as §3
Mus musculus [18] = test: Toxicity in ICR mouse assessed as heart necropsy at > 500 mg/kg, ip after 7 days; type: organism-based; set-up: dose 500 mg/kg, route intraperitoneal; conditions: in vivo, 168 h; summary of the method: as §3
Mus musculus [19] = test: Toxicity in ICR mouse assessed as tetanus at > 500 mg/kg, ip after 7 days; type: organism-based; set-up: dose 500 mg/kg, route intraperitoneal; conditions: in vivo, 168 h; summary of the method: as §3
Mus musculus [20] = test: Toxicity in ICR mouse assessed as tremor at > 500 mg/kg, ip after 7 days; type: organism-based; set-up: dose 500 mg/kg, route intraperitoneal; conditions: in vivo, 168 h; summary of the method: as §3

## C[C@H](NCCc1nc(C(=O)O)cc2c3ccccc3n(Cc3ccccc3)c12)C(=O)O
Mus musculus [1]
  Activity: 12.92 g
CCRF S-180 [2]
  Activity: 0.74 g
CCRF S-180 [3]
  inhibition in vivo at 0.89 µmol/kg: 25.6%
CCRF S-180 [4]
  inhibition in vivo at 0.0089 µmol/kg: 1.5%
CCRF S-180 [5]
  inhibition in vivo at 89 µmol/kg: 55.2%
Mus musculus [6]
  Activity: Non-toxic
CCRF S-180 [7]
  Activity: 1.22 g
Mus musculus [8]
  Activity: Non-toxic
[9]
  IC50: 120 µM
Mus musculus [10]
  Activity: 13.3 mg/g
HepG2
  IC50: 242 µM
CCRF S-180 [11]
  Activity: 1.64 g
Mus musculus [12]
  Activity: Non-toxic
HeLa
  IC50: 122 µM
HL-60
  IC50: 28.1 µM
[13]
  IC50: 81.8 µM
Mus musculus [14]
  Activity: Non-toxic
Mus musculus [15]
  Activity: Non-toxic
CCRF S-180 [16]
  Activity: Active
Mus musculus [17]
  Activity: Non-toxic
Mus musculus [18]
  Activity: Non-toxic
Mus musculus [19]
  Activity: Non-toxic
Mus musculus [20]
  Activity: Non-toxic
